Test results from ChEMBL document CHEMBL2424628, “Discovery of potent and selective nonsteroidal indazolyl amide glucocorticoid receptor agonists” (Bioorg Med Chem Lett, 2013).

Tests used:
[1] = target: T1, Glucocorticoid receptor (Homo sapiens) (UniProt P04150); assay: Agonist activity at glucocorticoid receptor in human A549 cells assessed as inhibition of PMA-induced AP-1 activation by luciferase reporter gene assay relative to dexamethasone; type: cell-based
T1 sequence (whole entry): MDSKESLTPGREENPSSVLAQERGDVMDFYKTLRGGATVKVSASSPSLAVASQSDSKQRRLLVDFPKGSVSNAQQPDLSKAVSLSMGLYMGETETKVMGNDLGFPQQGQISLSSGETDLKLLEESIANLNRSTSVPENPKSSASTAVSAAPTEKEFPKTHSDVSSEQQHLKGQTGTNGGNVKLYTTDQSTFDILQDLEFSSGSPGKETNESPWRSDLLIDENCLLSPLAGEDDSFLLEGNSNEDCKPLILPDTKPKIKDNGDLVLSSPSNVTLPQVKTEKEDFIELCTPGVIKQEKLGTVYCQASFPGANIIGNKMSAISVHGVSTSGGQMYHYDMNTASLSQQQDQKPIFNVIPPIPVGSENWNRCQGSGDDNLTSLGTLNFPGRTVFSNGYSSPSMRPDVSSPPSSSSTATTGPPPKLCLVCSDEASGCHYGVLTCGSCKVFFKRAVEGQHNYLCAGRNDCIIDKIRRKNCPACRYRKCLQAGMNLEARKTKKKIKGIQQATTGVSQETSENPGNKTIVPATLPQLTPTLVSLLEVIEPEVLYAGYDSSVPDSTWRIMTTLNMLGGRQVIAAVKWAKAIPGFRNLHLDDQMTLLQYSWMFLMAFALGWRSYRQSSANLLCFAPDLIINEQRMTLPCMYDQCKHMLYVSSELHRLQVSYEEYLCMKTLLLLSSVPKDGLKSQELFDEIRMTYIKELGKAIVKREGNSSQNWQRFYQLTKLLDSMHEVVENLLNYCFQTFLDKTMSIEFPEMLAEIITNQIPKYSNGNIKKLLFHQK
Method in brief: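 A549 lung epithelial cells stably carrying a luciferase reporter with 5 copies of the AP-1 response element; AP-1 induced with PMA (15 ng/ml). Compound inhibition of induction read as decreased luciferase. […] Means of two or more experiments in triplicate.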

Glucocorticoid receptor = target: T2, Glucocorticoid receptor (Homo sapiens, UniProt P04150); assay: Agonist activity at glucocorticoid receptor in human A549 cells assessed as inhibition of PMA-induced AP-1 activation by luciferase reporter gene assay; type: cell-based
T2 sequence (P04150 whole entry): T1 sequence (whole entry)

Homo sapiens [2] = organism: Homo sapiens; assay: Selectivity ratio of Ki for androgen receptor (unknown origin) to Ki for glucocorticoid receptor (unknown origin)
Homo sapiens [3] = organism: Homo sapiens; assay: Selectivity ratio of Ki for progesterone receptor (unknown origin) to Ki for glucocorticoid receptor (unknown origin)
Androgen receptor = target: T3, Androgen receptor (Homo sapiens, UniProt P10275); assay: Binding affinity to androgen receptor (unknown origin) by fluorescence polarization assay
T3 sequence (P10275 whole entry): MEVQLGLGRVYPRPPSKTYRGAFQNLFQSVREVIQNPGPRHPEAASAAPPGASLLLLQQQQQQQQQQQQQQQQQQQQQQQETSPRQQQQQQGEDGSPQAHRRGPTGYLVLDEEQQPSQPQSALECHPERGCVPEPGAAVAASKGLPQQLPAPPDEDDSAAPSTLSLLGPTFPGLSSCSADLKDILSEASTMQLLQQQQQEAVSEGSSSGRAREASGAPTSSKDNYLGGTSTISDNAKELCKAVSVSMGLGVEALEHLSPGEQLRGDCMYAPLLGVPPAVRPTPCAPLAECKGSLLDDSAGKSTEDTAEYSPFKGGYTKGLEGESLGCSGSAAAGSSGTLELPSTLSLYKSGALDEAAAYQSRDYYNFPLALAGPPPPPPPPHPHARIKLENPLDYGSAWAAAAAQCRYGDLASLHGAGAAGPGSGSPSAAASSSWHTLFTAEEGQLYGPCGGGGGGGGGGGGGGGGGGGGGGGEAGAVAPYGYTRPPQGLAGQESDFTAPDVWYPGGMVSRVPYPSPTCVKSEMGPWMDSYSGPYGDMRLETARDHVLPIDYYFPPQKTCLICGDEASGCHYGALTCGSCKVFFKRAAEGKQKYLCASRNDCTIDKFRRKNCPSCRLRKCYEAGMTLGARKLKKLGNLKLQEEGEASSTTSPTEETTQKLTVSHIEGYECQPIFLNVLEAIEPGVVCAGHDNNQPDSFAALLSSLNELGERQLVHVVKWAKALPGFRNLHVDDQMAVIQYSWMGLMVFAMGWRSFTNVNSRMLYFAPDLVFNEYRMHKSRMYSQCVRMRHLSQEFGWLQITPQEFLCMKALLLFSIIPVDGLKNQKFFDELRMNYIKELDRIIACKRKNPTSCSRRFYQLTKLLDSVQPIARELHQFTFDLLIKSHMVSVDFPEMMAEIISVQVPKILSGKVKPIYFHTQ
Method in brief: (§1)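 Fluorescence polarization competition between test compound and a fluorescently labeled ligand for full-length receptor or its ligand binding domain. IC50 from a four-parameter logistic fit of the polarization signal, converted to Ki with Cheng–Prusoff […]. Means of duplicate experiments.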

Progesterone receptor = target: T4, Progesterone receptor (Homo sapiens, UniProt P06401); assay: Binding affinity to progesterone receptor (unknown origin) by fluorescence polarization assay; method in brief: as §1
T4 sequence (P06401 whole entry): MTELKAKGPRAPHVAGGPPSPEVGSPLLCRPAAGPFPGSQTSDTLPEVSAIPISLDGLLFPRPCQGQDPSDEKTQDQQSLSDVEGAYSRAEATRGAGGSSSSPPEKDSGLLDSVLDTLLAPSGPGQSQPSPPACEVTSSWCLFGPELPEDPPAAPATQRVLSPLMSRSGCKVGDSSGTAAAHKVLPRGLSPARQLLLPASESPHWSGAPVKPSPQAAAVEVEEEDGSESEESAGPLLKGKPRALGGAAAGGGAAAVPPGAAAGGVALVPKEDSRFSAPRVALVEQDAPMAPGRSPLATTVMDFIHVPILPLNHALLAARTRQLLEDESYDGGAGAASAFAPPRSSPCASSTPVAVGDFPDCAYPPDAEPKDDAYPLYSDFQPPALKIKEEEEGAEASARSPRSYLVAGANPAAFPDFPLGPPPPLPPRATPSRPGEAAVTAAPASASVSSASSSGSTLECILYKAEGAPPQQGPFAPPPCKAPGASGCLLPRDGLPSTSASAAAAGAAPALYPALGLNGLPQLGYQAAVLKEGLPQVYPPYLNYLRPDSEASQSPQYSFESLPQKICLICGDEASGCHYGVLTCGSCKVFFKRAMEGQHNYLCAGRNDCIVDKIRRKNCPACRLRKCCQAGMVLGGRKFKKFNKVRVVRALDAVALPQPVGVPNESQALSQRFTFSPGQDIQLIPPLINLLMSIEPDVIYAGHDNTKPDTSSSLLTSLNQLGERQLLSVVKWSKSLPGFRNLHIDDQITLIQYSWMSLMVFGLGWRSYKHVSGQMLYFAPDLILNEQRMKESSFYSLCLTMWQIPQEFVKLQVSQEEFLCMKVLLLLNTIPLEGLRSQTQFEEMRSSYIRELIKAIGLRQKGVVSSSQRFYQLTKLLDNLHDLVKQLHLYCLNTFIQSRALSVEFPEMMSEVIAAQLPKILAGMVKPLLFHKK

Efficacy [1] [%] | EC50 (Glucocorticoid receptor) [nM] | Ratio Ki (Homo sapiens [2]) | Ratio Ki (Homo sapiens [3]) | Ki (Androgen receptor) [nM] | Ki (Progesterone receptor) [nM] | SMILES
60 | 18 | > 1000 | 10 | 2510 | 109 | CCCC(c1ccc2c(cnn2-c2ccc(F)cc2)c1)C(C)(C)C(=O)Nc1nncs1 (racemic)
– | – | – | – | 243 | 214 | CC(C(=O)Nc1nncs1)[C@@H](c1ccccc1)c1ccc2c(cnn2-c2ccc(F)cc2)c1 (single isomer, unassigned; diastereomer 2)
– | – | – | – | > 4170 | 22 | CC(C(=O)Nc1nncs1)[C@@H](c1ccccc1)c1ccc2c(cnn2-c2ccc(F)cc2)c1 (single isomer, unassigned; diastereomer 3)
